EBI2 antag: EBI2 (human) antagonism. EBI2 beta-arrestin recruitment, luminescence, 7a,25-OHC stimulated. hit rate 0.81% among 360,000. inhibition, % at 5 µM. P32249. AID 651636; in the data active = inhibition above about 38%;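 note: enzyme fragment complementation signal reports receptor beta-arrestin coupling in cells; 0% = agonist plus DMSO wells and 100% = wells without agonist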
MC4R barr agon: agonists of human melanocortin 4 receptor (MC4R) beta-arrestin; P32245; U2OS MC4R beta-arrestin complementation, luminescence; percent of melanotan II response, DMSO zero; activation, % at 8.9 µM; hit rate 0.98% among 360,000; AID 540308;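 active = activation above a per-plate cutoff, the mean activation of sample wells on that plate plus 3 SD, cut at about 8% in these data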
HTR2A ag: agonists of mouse serotonin 5-HT2A receptor (HTR2A) | P35363 | CHO-K1 mHTR2A beta-arrestin complementation, luminescence; percent of 30 µM serotonin response | activation, % at 7.6 µM | hit rate 0.66% among 360,000;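 active = activation above a run cutoff, the mean activation of all tested compounds plus 3 SD, cut at about 14% in these data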;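 note: 0% = plate median of compound wells and 100% = 30 µM serotonin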
Target sequence (P35363 whole entry, looked up): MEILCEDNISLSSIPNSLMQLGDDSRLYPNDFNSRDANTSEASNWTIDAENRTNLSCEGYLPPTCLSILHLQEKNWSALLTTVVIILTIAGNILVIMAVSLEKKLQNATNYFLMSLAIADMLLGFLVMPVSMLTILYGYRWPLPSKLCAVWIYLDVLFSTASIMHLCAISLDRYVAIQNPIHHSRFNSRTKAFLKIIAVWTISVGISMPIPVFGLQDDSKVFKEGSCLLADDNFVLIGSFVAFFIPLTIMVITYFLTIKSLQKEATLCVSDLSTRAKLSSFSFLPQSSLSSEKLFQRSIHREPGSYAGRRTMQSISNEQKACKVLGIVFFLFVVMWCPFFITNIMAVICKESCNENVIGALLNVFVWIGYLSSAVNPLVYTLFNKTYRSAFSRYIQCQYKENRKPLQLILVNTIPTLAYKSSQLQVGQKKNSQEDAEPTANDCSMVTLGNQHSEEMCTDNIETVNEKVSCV
MC4R antag cAMP: blocks human MC4R cAMP signaling | MC4R-expressing cells, MTII-stimulated cAMP, LANCE TR-FRET | inhibition, % at 6.5 µM | hit rate 0.48% among 360,000 | AID 540295;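 active = inhibition above its plate's cutoff, the mean of tested wells on that plate plus 3 SD, cut at about 29% in these data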;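 note: 0% = Melanotan II alone and 100% = Melanotan II plus saturating MCL0020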
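material = U2OS cells stably expressing human melanocortin 4 receptor (MC4R) | also added = Melanotan II challenge | dosing = single nominal compound dose of 6.5 µM | detection = TR-FRET with Eu-cAMP and labeled anti-cAMP, 671 nm | replication = singlicate | timing = compound 30 min, challenge 1 h, detection 1 h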
MC4R barr ag: human MC4R beta-arrestin agonism confirmation; activation, % at 8.9 µM; U2OS MC4R beta-arrestin recruitment, luminescence; scaled DMSO 0%, Melanotan II 100%; shares compounds with MC4R barr agon; hit rate 31% among 2,400;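 active = mean activation across replicates above the hit cutoff set in the earlier primary screen, cut at about 8% in these data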
MOR-DOR barr ag: activates mu-delta opioid heterodimer, MC4R agonist counter-screen; activation, % at 9.2 µM; shares compounds with MC4R barr agon; hit rate 5.8% among 2,400; U2OS PathHunter beta-arrestin, beta-gal luminescence; percent of deltorphin B response, DMSO zero; AID 602194;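 active = mean activation across replicates exceeds the hit threshold derived in the earlier primary screen, cut at about 18% in these data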;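 note: 100% = deltorphin B at 0.9 µM final and 0% = DMSO alone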
* hit, by the source's call; ! = a repeat was not active. In the library only some 2.8% were active in any assay of this set; here they are far more common.

For CC(C)(C)CC(C)(C)SSc1n[nH]c(=S)s1 the results were EBI2 antag -56.7, MC4R barr agon -1.7, HTR2A ag -4.1 and MC4R antag cAMP 12.5.
Screening Cc1cscc(C)c1=S returned EBI2 antag -8.0, MC4R barr agon 0.0, HTR2A ag 4.9 and MC4R antag cAMP 8.6.
`CCCCCCN1C=C/C(=C\C=C(C#N)C#N)c2ccccc21` gave EBI2 antag 37.7, MC4R barr agon 10.7*, HTR2A ag 0.8, MC4R antag cAMP -1.1, MC4R barr ag 11.9* and MOR-DOR barr ag 13.4.
Cc1ccc2oc(-c3ccc(NC(=O)CC(C)C)cc3)nc2c1 was read as EBI2 antag 16.0, MC4R barr agon 14.2*, HTR2A ag 1.5, MC4R antag cAMP 3.0, MC4R barr ag -2.2 and MOR-DOR barr ag 3.4.
OC(CNCCc1ccc(C(F)(F)F)cc1)COc1cccc2ccccc12 (stereo not given) was read as EBI2 antag 9.2, MC4R barr agon 14.7*, HTR2A ag 3.0, MC4R antag cAMP 11.8, MC4R barr ag 20.4* and MOR-DOR barr ag 10.2.
S=C(Nc1cc(Cl)cc(Cl)c1)NC1CCN(Cc2ccccc2)CC1 was read as EBI2 antag 2.8, MC4R barr agon 13.1*, HTR2A ag -8.5, MC4R antag cAMP 4.7, MC4R barr ag 7.9 and MOR-DOR barr ag 21.7*.
`O=c1[nH]c(SCc2cccc(Cl)c2)nc2ccccc12` gave EBI2 antag 1.5, MC4R barr agon 2.7, HTR2A ag 2.2 and MC4R antag cAMP 5.0.
Screening CCSc1ccc(-c2nn(-c3ccccc3)cc2/C=C(/C#N)C(=O)NCCCOC)cc1 returned EBI2 antag 5.8, MC4R barr agon 21.9*, HTR2A ag -2.0, MC4R antag cAMP -18.6, MC4R barr ag 39.8* and MOR-DOR barr ag 18.8*.
Cc1csc(-c2nc3ccccc3n2C(C(=O)NC(C)(C)C)c2ccccc2)c1 (stereo not given) was read as EBI2 antag 13.6 and HTR2A ag 5.0.
COc1cc(OC)cc(C(=O)N2CCN(C(=O)Cc3ccccc3)CC2)c1 was read as EBI2 antag 3.7, MC4R barr agon -1.1, HTR2A ag -4.6 and MC4R antag cAMP 4.4.
For O=C(COc1ccc2ccccc2c1)Nc1nc2ccccc2[nH]1 the results were EBI2 antag 8.6, MC4R barr agon 10.5*, HTR2A ag 6.6, MC4R antag cAMP 1.9, MC4R barr ag 0.1 and MOR-DOR barr ag 6.5.
Screening CC(=O)Nc1ccc(S(=O)(=O)Nc2cc(C)c(-n3nc4ccccc4n3)cc2O)cc1 returned EBI2 antag 8.4, MC4R barr agon 11.3*, HTR2A ag -0.2, MC4R antag cAMP -11.0, MC4R barr ag 0.4 and MOR-DOR barr ag 2.7.
Screening COc1cccc(C(=O)Nc2cccc(C(=O)NCC(C)C)c2)c1 returned EBI2 antag -1.2, MC4R barr agon 0.0, HTR2A ag 2.6 and MC4R antag cAMP 9.3.
Screening COc1cccc(-c2cnc3c(NC=O)cc(-c4ccoc4)cn23)c1 returned EBI2 antag 12.7, MC4R barr agon 44.1*, HTR2A ag 0.0, MC4R antag cAMP -1.8, MC4R barr ag 33.9* and MOR-DOR barr ag 0.4.
Screening COc1ccc(-c2c(C#Cc3ccsc3)c3cc(-c4cccc5[nH]ccc45)ccc3n2C)cc1 returned EBI2 antag 6.3, MC4R barr agon 1.4, HTR2A ag -8.9 and MC4R antag cAMP 1.3.
`C=CCn1c(O)c(C2=c3ccccc3=NC2=O)s/c1=N/c1nccs1` gave EBI2 antag 0.9, MC4R barr agon 10.4*, HTR2A ag -2.2, MC4R antag cAMP -4.2, MC4R barr ag -0.4 and MOR-DOR barr ag 3.9.
`COc1ccc(-c2onc(C)c2-c2ccc(C(=O)OC(C)C)o2)c(O)c1` gave EBI2 antag 14.3, MC4R barr agon 11.7*, HTR2A ag -0.2, MC4R antag cAMP 14.2, MC4R barr ag 7.1 and MOR-DOR barr ag 9.3.
Screening CSc1cc(-c2ccccc2)n(C)c(=O)c1C#N returned EBI2 antag -3.6, MC4R barr agon 11.6*, HTR2A ag -5.3, MC4R antag cAMP -4.4, MC4R barr ag 1.4 and MOR-DOR barr ag 3.3.
CSc1ccc2c(c1)C(N1CCN(C)CC1)Cc1ccccc1S2 (stereo not given) was read as EBI2 antag 4.1, MC4R barr agon 11.3*!, HTR2A ag -7.8, MC4R antag cAMP -0.8, MC4R barr ag 5.9 and MOR-DOR barr ag 8.1.
Screening CCc1nc2ccc(C(=O)NCCCN3CCCC3=O)cn2c1N(C)C(=O)C1CCCCC1 returned EBI2 antag -7.1, MC4R barr agon 1.4, HTR2A ag 1.5 and MC4R antag cAMP 11.3.
`Cc1cc(Cl)ccc1OCC(=O)NC1CCCC1` gave EBI2 antag -15.9, MC4R barr agon 1.8, HTR2A ag 4.7 and MC4R antag cAMP 18.3.
For OC(CNC1CCCCCC1)COc1cccc2ccccc12 (stereo not given) the results were EBI2 antag -5.5, MC4R barr agon 0.3, HTR2A ag -8.7 and MC4R antag cAMP 2.4.
Screening CCCCS(=O)(=O)/C=C\C1C2C=CC(C2)C1S(=O)(=O)CCCC (stereo not given) returned EBI2 antag -4.4, MC4R barr agon -1.0, HTR2A ag -3.2 and MC4R antag cAMP 3.0.
CCOc1cc(NC(=O)c2cccs2)c(OCC)cc1NC(=O)c1ccco1 was read as EBI2 antag 3.4, MC4R barr agon 11.8*, HTR2A ag 2.3, MC4R antag cAMP 6.0, MC4R barr ag 16.6* and MOR-DOR barr ag 5.6.
For Cc1c([N+](=O)[O-])cc(C(=O)Nc2ccc(NC(=O)c3ccco3)cc2)cc1[N+](=O)[O-] the results were EBI2 antag -10.8, MC4R barr agon 10.1*, HTR2A ag 6.4, MC4R antag cAMP -0.8, MC4R barr ag -4.7 and MOR-DOR barr ag 8.5.
CCOc1ccccc1OCCCC(=O)Nc1cc(S(=O)(=O)N2CCCCC2)ccc1C was read as EBI2 antag 10.4, MC4R barr agon -1.4, HTR2A ag -3.5 and MC4R antag cAMP 2.0.
Screening CSC[C@H]1CN(Cc2ccccc2)C(=O)[C@@H]1CC(=O)Nc1ccc(Br)cc1 returned EBI2 antag 1.2, MC4R barr agon -1.2, HTR2A ag -4.8 and MC4R antag cAMP 5.4.
O=C(CCc1c[nH]c2ccccc12)NCC1COc2ccccc2O1 (stereo not given) was read as EBI2 antag 12.4, MC4R barr agon 10.6*, HTR2A ag -4.0, MC4R antag cAMP 13.9, MC4R barr ag -3.4 and MOR-DOR barr ag 1.0.
